According to ChEMBL document CHEMBL3120098, “Structure-activity relationship (SAR) optimization of 6-(indol-2-yl)pyridine-3-sulfonamides: identification of potent, selective, and orally bioavailable small molecules targeting hepatitis C (HCV) NS4B” (J Med Chem, 2014):

What was measured:
Cytochrome P450 3A4 [1] = target: T1, Cytochrome P450 3A4 (Homo sapiens, UniProt P08684); assay: Inhibition of CYP3A4 in human liver microsomes; type: ADME
[2] = Ratio of EC50 for HCV1b Con1 to plasma concentration in Sprague-Dawley rat at 10 mg/kg, po after 6 hrs
Hepatitis C virus [3] = assay: Antiviral activity against HCV1b Con1 infected in human HuH7 cells assessed as inhibition of viral RNA replication by RT-PCR analysis; type: functional, organism-based, Hepacivirus hominis; details: isolate Con1, Huh-7
Cytochrome P450 2C9 = Cytochrome P450 2C9 (Homo sapiens, UniProt P11712); assay: Inhibition of CYP2C9 in human liver microsomes; type: ADME
Cytochrome P450 2D6 = Cytochrome P450 2D6 (Homo sapiens, UniProt P10635); assay: Inhibition of CYP2D6 in human liver microsomes; type: ADME
[4] = test system: Pregnane X receptor (Homo sapiens); assay: Activation of PXR (unknown origin) at 10 uM by reporter gene assay
[5] = AUC (0 to 6 hrs) in Sprague-Dawley rat at 10 mg/kg, po; type: ADME, organism-based; set-up: time < 6 hr, dose 10 mg/kg, route oral; details: plasma
[6] = Toxicity in human HuH7 cells assessed as effect on GAPDH mRNA level; type: cell-based, Huh-7
Method in brief: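 Run in parallel with replicon assay in Con1 replicon Huh-7 cells (0.5% DMSO, 37 °C); endogenous GAPDH mRNA quantified by TaqMan RT-PCR; highest concentration tested 10000 nM.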

Cytochrome P450 3A4 [7] = target: T1, Cytochrome P450 3A4; assay: Induction of CYP3A4 activity in human hepatocytes at 3 uM relative to rifampicin; type: ADME, cell-based, Hepatocyte
Method in brief: (§1)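 Cryopreserved cultured human hepatocytes incubated 3 days with compound at several concentrations; CYP3A4 enzyme activity and mRNA expression measured, expressed as percent induction relative to rifampicin.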

Hepatocyte [8] = assay: Induction of CYP3A4 mRNA expression in human hepatocytes at 10 uM relative to rifampicin; type: ADME, cell-based; method in brief: as §1
Cytochrome P450 3A4 [9] = target: T1, Cytochrome P450 3A4; assay: Induction of CYP3A4 activity in human hepatocytes at 10 uM relative to rifampicin; type: ADME, cell-based, Hepatocyte; method in brief: as §1
Hepatitis C virus [10] = assay: Antiviral activity against HCV2a JFH-1 infected in human HuH7 cells assessed as inhibition of viral replication; type: functional, organism-based, Hepacivirus hominis; details: JFH-1, Huh-7
Hepatocyte [11] = assay: Induction of CYP3A4 mRNA expression in human hepatocytes at 3 uM relative to rifampicin; type: ADME, cell-based; method in brief: as §1
[12] = Ratio of drug level in liver to plasma in Sprague-Dawley rat at 10 mg/kg, po after 6 hrs; type: ADME, organism-based; set-up: dose 10 mg/kg, route oral
Method in brief: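 Male Sprague-Dawley rats, 10 mg/kg PO suspension in 0.4% hydroxypropyl methylcellulose; liver and plasma drug levels measured at 6 h, expressed as liver/plasma ratio.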

Cytochrome P450 2C9, sequence (P11712 whole entry): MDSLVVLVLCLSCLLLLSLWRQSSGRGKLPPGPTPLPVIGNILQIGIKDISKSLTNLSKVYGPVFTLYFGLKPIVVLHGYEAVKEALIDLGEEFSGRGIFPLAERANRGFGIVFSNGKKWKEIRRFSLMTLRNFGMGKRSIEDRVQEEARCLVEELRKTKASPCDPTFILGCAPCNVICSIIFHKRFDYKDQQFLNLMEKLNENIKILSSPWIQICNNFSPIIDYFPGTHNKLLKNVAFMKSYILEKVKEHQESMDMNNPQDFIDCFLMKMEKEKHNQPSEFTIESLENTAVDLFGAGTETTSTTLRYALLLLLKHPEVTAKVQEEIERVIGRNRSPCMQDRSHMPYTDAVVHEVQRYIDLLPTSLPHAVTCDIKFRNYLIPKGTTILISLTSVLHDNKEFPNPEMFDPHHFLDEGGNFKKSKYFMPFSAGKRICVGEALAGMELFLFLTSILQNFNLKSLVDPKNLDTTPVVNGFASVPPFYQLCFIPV
T1 sequence (P08684 whole entry): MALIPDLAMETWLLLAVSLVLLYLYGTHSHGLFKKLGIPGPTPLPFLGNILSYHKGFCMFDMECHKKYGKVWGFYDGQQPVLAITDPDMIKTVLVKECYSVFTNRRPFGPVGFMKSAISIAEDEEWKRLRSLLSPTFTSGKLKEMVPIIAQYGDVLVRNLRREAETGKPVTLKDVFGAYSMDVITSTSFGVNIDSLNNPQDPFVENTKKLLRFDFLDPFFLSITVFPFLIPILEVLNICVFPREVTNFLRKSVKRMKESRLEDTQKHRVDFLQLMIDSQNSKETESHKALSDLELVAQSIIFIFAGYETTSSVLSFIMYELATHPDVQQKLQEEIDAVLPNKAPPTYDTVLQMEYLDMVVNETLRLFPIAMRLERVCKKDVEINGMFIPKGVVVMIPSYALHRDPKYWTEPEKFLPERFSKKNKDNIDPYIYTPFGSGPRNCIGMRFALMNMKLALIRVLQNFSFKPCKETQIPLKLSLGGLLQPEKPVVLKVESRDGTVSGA
Cytochrome P450 2D6, sequence (P10635 whole entry): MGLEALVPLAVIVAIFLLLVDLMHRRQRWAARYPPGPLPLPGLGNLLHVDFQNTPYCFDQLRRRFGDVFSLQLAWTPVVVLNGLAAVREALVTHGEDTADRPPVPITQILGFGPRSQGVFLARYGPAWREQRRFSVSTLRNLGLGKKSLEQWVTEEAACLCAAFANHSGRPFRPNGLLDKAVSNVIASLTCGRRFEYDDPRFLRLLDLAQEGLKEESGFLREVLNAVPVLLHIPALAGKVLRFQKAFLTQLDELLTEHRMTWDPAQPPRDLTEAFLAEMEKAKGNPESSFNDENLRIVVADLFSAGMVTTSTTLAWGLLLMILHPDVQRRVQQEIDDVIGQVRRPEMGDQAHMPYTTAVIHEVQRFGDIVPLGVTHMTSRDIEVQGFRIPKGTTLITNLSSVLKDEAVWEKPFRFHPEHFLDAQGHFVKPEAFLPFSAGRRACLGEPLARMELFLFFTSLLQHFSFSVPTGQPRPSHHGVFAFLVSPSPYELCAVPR

Structure (SMILES) | Ratio [2] | EC50 (Hepatitis C virus [3]) [nM] | AUC(0-t) at 6 h [5] [µM·h] | IC50 [6] [µM] | also measured
CCc1cc2c(cc1F)c(C#N)c(-c1ccc(S(=O)(=O)N[C@@H](C)C(F)(F)F)cn1)n2-c1ccccn1 | 69 | 5 | 3.85 | > 10 | IC50 (Cytochrome P450 3A4 [1]): > 10 µM; IC50 (Cytochrome P450 2C9): > 10 µM; IC50 (Cytochrome P450 2D6): > 10 µM; Activity [4]: 54%
Cc1cc2c(cc1F)c(C#N)c(-c1ccc(S(=O)(=O)N[C@@H](C)C(F)(F)F)cn1)n2-c1ccccn1 | 49 | 18 | 4.52 | > 10 | –
Cc1cc2c(cc1F)c(C#N)c(-c1ccc(S(=O)(=O)N[C@@H](C)C(F)(F)F)cn1)n2-c1cccs1 | 29 | 2 | 0.48 | > 10 | –
Cc1cc2c(cc1F)c(C#N)c(-c1ccc(S(=O)(=O)N[C@@H](C)C(F)(F)F)cn1)n2-c1cccnc1 | 65 | 11 | 6.39 | > 10 | –
C[C@H](NS(=O)(=O)c1ccc(-c2c(C#N)c3cc(F)c(Cl)cc3n2C2CCC2)nc1)C(F)(F)F | – | 460 | – | > 10 | –
C[C@H](NS(=O)(=O)c1ccc(-c2c(C#N)c3cc(F)c(C4CC4)cc3n2-c2ccc(F)cn2)nc1)C(F)(F)F | 20 | 12 | 1.7 | > 10 | –
CCc1cc2c(cc1F)c(C#N)c(-c1ccc(S(=O)(=O)N[C@@H](C)C(F)(F)F)cn1)n2-c1ncc(C)cn1 | 44 | 23 | 7.24 | > 10 | –
Cc1cc2c(cc1F)c(C#N)c(-c1ccc(S(=O)(=O)N[C@@H](C)C(F)(F)F)cn1)n2-c1ncccn1 | 213 | 6 | 8.91 | > 10 | Activity (Cytochrome P450 3A4 [7]): 7%; IC50 (Cytochrome P450 3A4 [1]): > 10 µM; IC50 (Cytochrome P450 2C9): > 10 µM; IC50 (Cytochrome P450 2D6): > 10 µM; Activity (Hepatocyte [8]): 41.5%; Activity [4]: 36%; Activity (Cytochrome P450 3A4 [9]): 3%; EC50 (Hepatitis C virus [10]): 2200 nM; Activity (Hepatocyte [11]): 39.8%
C[C@H](NS(=O)(=O)c1ccc(-c2c(C#N)c3cc(F)c(C4CC4)cc3n2-c2ccccn2)nc1)C(F)(F)F | – | 16 | – | > 10 | –
C[C@H](NS(=O)(=O)c1ccc(-c2c(C#N)c3cc(F)c(C4CC4)cc3n2C2CCC2)nc1)C(F)(F)F | – | 28 | – | > 10 | –
Cc1cc2c(cc1F)c(C#N)c(-c1ccc(S(=O)(=O)N[C@@H](C)C(F)(F)F)cn1)n2-c1cscn1 | 35 | 20 | 10.3 | > 10 | –
Cc1cc2c(cc1F)c(C#N)c(-c1ccc(S(=O)(=O)N[C@@H](C)C(F)(F)F)cn1)n2-c1cccnn1 | 22 | 13 | 3.26 | > 10 | –
Cc1cc2c(cc1F)c(C#N)c(-c1ccc(S(=O)(=O)N[C@@H](C)C(F)(F)F)cn1)n2C1CCC1 | 24 | 7 | 1.1 | > 10 | Kp at 6 h [12]: 29.1
Cc1cc2c(C#N)c(-c3ccc(S(=O)(=O)N[C@@H](C)C(F)(F)F)cn3)n(C3CCC3)c2cc1OC(F)F | – | 108 | – | 10 | –
Cc1cc2c(cc1F)c(C#N)c(-c1ccc(S(=O)(=O)N[C@@H](C)C(F)(F)F)cn1)n2-c1cnccn1 | 9 | 9 | 0.885 | > 10 | –
CC(O)c1cc2c(cc1F)c(C#N)c(-c1ccc(S(N)(=O)=O)cn1)n2-c1ncccn1 (configuration not stated) | – | > 10000 | – | – | –
CCc1cc2c(cc1F)c(C#N)c(-c1ccc(S(=O)(=O)N[C@@H](C)C(F)(F)F)cn1)n2-c1cnccn1 | 14 | 4 | 0.345 | > 10 | –
C[C@H](NS(=O)(=O)c1ccc(-c2c(C#N)c3ccc(OC(F)F)cc3n2-c2ncccn2)nc1)C(F)(F)F | – | 7 | 20.1 | > 10 | –
Cc1ccc2c(C#N)c(-c3ccc(S(=O)(=O)N[C@@H](C)C(F)(F)F)cn3)n(-c3ncccn3)c2c1 | – | 3 | – | > 10 | –
Cc1cc2c(cc1F)c(C#N)c(-c1ccc(S(=O)(=O)N[C@@H](C)C(F)(F)F)cn1)n2-c1ccc(F)cn1 | 42 | 8 | 3.45 | > 10 | –
Cc1cnc(-n2c(-c3ccc(S(=O)(=O)N[C@@H](C)C(F)(F)F)cn3)c(C#N)c3cc(F)c(C)cc32)nc1 | – | 32 | – | > 10 | –
COc1cc2c(cc1F)c(C#N)c(-c1ccc(S(=O)(=O)N[C@@H](C)C(F)(F)F)cn1)n2C1CCC1 | – | 74 | – | > 10 | –

Structure (SMILES) | Ratio [2] | EC50 (Hepatitis C virus [3]) [nM] | AUC(0-t) at 6 h [5] [µM·h] | IC50 [6] [µM] | also measured
CCc1cc2c(cc1F)c(C#N)c(-c1ccc(S(N)(=O)=O)cn1)n2-c1ncccn1 | – | > 10000 | – | – | –
C[C@H](NS(=O)(=O)c1ccc(-c2c(C#N)c3c(F)cc(OC(F)F)cc3n2C2CCC2)nc1)C(F)(F)F | – | 18 | – | > 10 | –
CC(O)c1cc2c(cc1F)c(C#N)c(-c1ccc(S(=O)(=O)N[C@@H](C)C(F)(F)F)cn1)n2-c1ncccn1 (some centres not stated) | – | 68 | – | – | –
CSc1cc2c(cc1F)c(C#N)c(-c1ccc(S(=O)(=O)N[C@@H](C)C(F)(F)F)cn1)n2C1CCC1 | – | 35 | – | > 10 | –
Cc1cc2c(cc1F)c(C#N)c(-c1ccc(S(=O)(=O)N[C@@H](C)C(F)(F)F)cn1)n2-c1ncccc1F | 194 | 3 | 8.54 | > 10 | IC50 (Cytochrome P450 3A4 [1]): > 10 µM; IC50 (Cytochrome P450 2C9): > 10 µM; IC50 (Cytochrome P450 2D6): > 10 µM; Activity [4]: 59%
C[C@H](NS(=O)(=O)c1ccc(-c2c(C#N)c3cc(F)c(C4CC4)cc3n2-c2ncccn2)nc1)C(F)(F)F | 75 | 6 | 2.04 | > 10 | –
Cc1cc2c(cc1F)c(C#N)c(-c1ccc(S(=O)(=O)N[C@@H](C)C(F)(F)F)cn1)n2-c1cncs1 | 38 | 7 | 6.27 | > 10 | –
CCc1cc2c(cc1F)c(C#N)c(-c1ccc(S(=O)(=O)N[C@@H](C)C(F)(F)F)cn1)n2-c1ncc(F)cn1 | 136 | 3 | 8.69 | > 10 | IC50 (Cytochrome P450 3A4 [1]): > 10 µM; IC50 (Cytochrome P450 2C9): > 10 µM; IC50 (Cytochrome P450 2D6): > 10 µM; Activity [4]: 71%
C[C@H](NS(=O)(=O)c1ccc(-c2c(C#N)c3cc(F)c(O)cc3n2C2CCC2)nc1)C(F)(F)F | – | 410 | – | > 10 | –
Cc1cc2c(cc1F)c(C#N)c(-c1ccc(S(=O)(=O)N[C@@H](C)C(F)(F)F)cn1)n2-c1nccs1 | 96 | 3 | 1.76 | > 10 | –
CCc1cc2c(cc1F)c(C#N)c(-c1ccc(S(=O)(=O)N[C@@H](C)C(F)(F)F)cn1)n2-c1ccc(F)cn1 | 12 | 13 | 1.79 | > 10 | –
CCc1cc2c(cc1F)c(C#N)c(-c1ccc(S(=O)(=O)N[C@@H](C)C(F)(F)F)cn1)n2-c1ccncc1 | 47 | 9 | 6.38 | > 10 | –
Cc1cc2c(cc1F)c(C#N)c(-c1ccc(S(=O)(=O)N[C@@H](C)C(F)(F)F)cn1)n2-c1ncccc1C | – | 400 | – | > 10 | –
Cc1cc2c(cc1F)c(C#N)c(-c1ccc(S(=O)(=O)N[C@@H](C)C(F)(F)F)cn1)n2-c1ncc(F)cn1 | 187 | 4 | 4.08 | > 10 | IC50 (Cytochrome P450 3A4 [1]): > 10 µM; IC50 (Cytochrome P450 2C9): > 10 µM; IC50 (Cytochrome P450 2D6): > 10 µM; Activity [4]: 96%
C[C@H](NS(=O)(=O)c1ccc(-c2c(C#N)c3cc(O)c(OC(F)F)cc3n2C2CCC2)nc1)C(F)(F)F | – | 63 | – | > 10 | –
Cc1cc2c(cc1F)c(C#N)c(-c1ccc(S(=O)(=O)N[C@@H](C)C(F)(F)F)cn1)n2-c1ccncc1 | 24 | 11 | 2.6 | > 10 | –
CCc1cc2c(cc1F)c(C#N)c(-c1ccc(S(=O)(=O)N[C@@H](C)C(F)(F)F)cn1)n2C1CCC1 | 18 | 4 | 0.3 | > 10 | Kp at 6 h [12]: 30.6
CCc1cc2c(C#N)c(-c3ccc(S(=O)(=O)N[C@@H](C)C(F)(F)F)cn3)n(C3CCC3)c2cc1OC(F)F | – | 1400 | – | > 10 | –
Cc1cc(F)c2c(C#N)c(-c3ccc(S(=O)(=O)N[C@@H](C)C(F)(F)F)cn3)n(C3CCC3)c2c1 | – | 153 | – | > 10 | –
Cc1ccc(-n2c(-c3ccc(S(=O)(=O)N[C@@H](C)C(F)(F)F)cn3)c(C#N)c3cc(F)c(C)cc32)nc1 | – | 25 | – | > 10 | –
C[C@H](NS(=O)(=O)c1ccc(-c2c(C#N)c3cc(F)c(OC(F)F)cc3n2-c2ncccn2)nc1)C(F)(F)F | – | 16 | 3.81 | > 10 | –
CCc1cc2c(cc1F)c(C#N)c(-c1ccc(S(=O)(=O)N[C@@H](C)C(F)(F)F)cn1)n2-c1nccs1 | 347 | 2 | 2.75 | > 10 | –
